Compound activity (PubChem BioAssay)
CendR NRP1 mod – alters CendR peptide binding to human NRP-1; FAM-RPARPAR peptide binding to NRP-1, fluorescence polarization; inhibition, % at 25 µM; actives 0.85% (n = 360,000);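 active = inhibition or corrected inhibition above about 18%, plus a signal ratio from 0.5 to 1.5, limit read from the data, passing the limit was not always enough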
KLK7 zymogen act – proKLK7 (human) activation, primary screen; P49862; purified proKLK7, EDANS-DABCYL substrate fluorescence; 100% is mature enzyme control, 0% vehicle; activation, % at 7 µM; actives 0.9% (n = 370,000);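 active = activation above the mean of all tested compounds plus 3 SD, computed per campaign excluding outliers beyond control limits, cut at about 13% in these data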
PLC-gamma1 inh – blocks human PLC-gamma1 enzyme activity | purified PLC-gamma1, fluorogenic substrate, fluorescence | P19174 | actives 0.84% (n = 370,000) | inhibition, % at 12.2 µM
Tn6 DDE FP – disrupts Tn6 cyclic peptide binding to fibrin D-Dimer-E complex | P02675 | Fibrin DD(E) TRITC-Tn6 fluorescence polarization displacement | inhibition, % at 8.3 µM | actives 0.21% (n = 370,000) | AID 720509;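 active = inhibition above a per-campaign cutoff: mean of compounds within control limits plus 3 SD, cut at about 15% in these data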;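 note: 0% = median of all compound wells on the plate and 100% = blocking peptide control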
Target sequence (P02675 whole entry, looked up): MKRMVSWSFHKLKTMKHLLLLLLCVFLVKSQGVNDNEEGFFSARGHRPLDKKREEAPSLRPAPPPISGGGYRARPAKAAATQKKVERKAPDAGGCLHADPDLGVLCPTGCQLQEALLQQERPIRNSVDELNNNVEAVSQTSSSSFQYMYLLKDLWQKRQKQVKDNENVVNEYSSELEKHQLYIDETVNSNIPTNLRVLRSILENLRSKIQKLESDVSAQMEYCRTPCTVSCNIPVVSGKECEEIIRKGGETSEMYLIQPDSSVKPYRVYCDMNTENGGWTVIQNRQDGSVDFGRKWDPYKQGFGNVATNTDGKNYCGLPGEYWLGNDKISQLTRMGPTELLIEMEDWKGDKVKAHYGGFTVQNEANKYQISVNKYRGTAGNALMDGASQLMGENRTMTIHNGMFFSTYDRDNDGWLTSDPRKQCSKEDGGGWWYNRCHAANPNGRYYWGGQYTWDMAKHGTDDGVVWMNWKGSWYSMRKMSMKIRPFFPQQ
PLC-beta3 inh – inhibitors of human phospholipase C beta3; Q01970; Purified PLC-beta3, fluorogenic substrate, fluorescence; inhibition, % at 12.2 µM; actives 0.18% (n = 370,000); in the data active = inhibition above about 11%;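 note: 0% = median of compound wells on plate and 100% = full blocker control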
Tn7 DDE FP – DD(E)-Tn7 binding inhibition, primary FP screen; FP displacement of FITC-Tn7 peptide from fibrin DD(E); 0% = median of compound wells per plate; inhibition, % at 8.3 µM; AID 720508; actives 0.13% (n = 370,000);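 active = inhibition above the mean of compounds falling within the control limits plus 3 SD of them, cut at about 14% in these data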;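 note: 0% = plate median of compound wells and 100% = 10 µM Aha-Tn7 peptide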
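Assay system: human fibrin DD(E). Input: DD(E) 2 µM final. Medium: Tris buffer with calcium and detergent, pH 7.8. Compound dosing: single point at 8.3 µM. Timing: 10 min plus 3 h, room temperature. Technique: fluorescence polarization of the labelled Tn7 tracer. Read-out: percent inhibition. Replicates: singlicate testing.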
PLCgamma1 ctr – PLC-gamma1 inhibition, counter-screen for PLC-beta3 hits; shares compounds with PLC-gamma1 inh; purified PLC-gamma1, fluorogenic substrate, fluorescence; inhibition, % at 12.3 µM; actives 3.1% (n = 3,300); AID 743258
PLCb3 confirm – human PLC-beta3 inhibition, confirmation. shares compounds with PLC-gamma1 inh. purified PLC-beta3, fluorogenic substrate fluorescence. inhibition, % at 12.3 µM. actives 1% (n = 3,300). AID 743261; in the data active = inhibition above about 11%
Starred values were filed as active, the others as inactive; x = no result shown. A selection: hits, their analogues and other compounds. The true share with any hit is near 3%. Cut-off read from the data, not from the text of the source, unless noted: active = inhibition above about 9.5%; inactive = the rest.

SMILES	CendR NRP1 mod	KLK7 zymogen act	PLC-gamma1 inh	Tn6 DDE FP	PLC-beta3 inh	Tn7 DDE FP	PLCgamma1 ctr	PLCb3 confirm
C[C@@H]1CC=C[C@@H]2[C@H]1C(=O)N(Cc1ccccc1)[C@H]2c1cccc(Br)c1	9	0	12*	-11	4	2	0	0
CCc1cccc(NC(=S)Nc2ccc(CN3CCOCC3)cc2)c1	13	0	9.8*	-3	2	-8	-4	-1
CCCc1[nH]n(-c2nc3ccccc3s2)c(=O)c1C=NCCCOC	10	0	11*	-1	-2	1	-5	-2
CC[C@H](CCCCCCCn1ccc2ccccc21)CCC(=O)N(c1ccccc1)c1ccccc1	x	1	-2	-1	2	5	x	x
Nc1nccc2c1ncn2C1OC(CO)C(O)C1O (configuration not stated)	-20	0	12*	-2	12*	1	-2	0
CC(NC(=O)c1ccccc1Cl)C1CC2CCC1C2 (configuration not stated)	-10	0	3	1	0	3	x	x
COc1ccccc1NC1=NCC(=O)N1Cc1ccccc1	1	-1	-2	-2	2	-3	x	x
C[C@@H]1CC=C[C@@H]2[C@H]1C(=O)N(Cc1ccccc1)[C@H]2c1cccc(C#Cc2ccccc2)c1	4	0	0	7	-3	1	x	x
Cc1cc(C)cc(NC(=O)Cc2ccc(NC3=NC4CS(=O)(=O)CC4S3)cc2)c1 (configuration not stated)	-8	0	0	7	5	-3	x	x
O=C(CSc1nnc(-c2cccnc2)n1-c1ccccc1)Nc1cccc2ccccc12	x	0	2	8	5	-10	x	x
CC(C)(C)OC(=O)NCc1ccc(CNC(=O)c2[nH]cnc2C(=O)N[C@@H](Cc2ccccc2)C(=O)OC(C)(C)C)cc1	16	0	9.5*	1	8	-6	-3	1
COc1ccc(N2CC(C(=O)Nc3cccc(C)n3)CC2=O)cc1 (configuration not stated)	18	-1	10*	2	1	-2	-5	-2
COc1ccccc1NC(=S)N(CCCN1CCOCC1)Cc1cn(C)c2ccccc12	0	0	0	7	-1	-4	x	x
NC(=O)CC(NC(=O)Cc1cccc2ccccc12)c1ccc(N2CCC(N3CCCCC3)CC2)c([N+](=O)[O-])c1 (configuration not stated)	-6	0	2	11	4	-10	x	x
O=C(/C=C/c1ccccc1)N1CCC[C@H]1CO	-2	0	0	0	2	1	x	x
CC(C)CN1C(=O)[C@@]2(CC(=O)N(C)C2c2ccccc2)c2cc(-n3cc(CCc4ccccc4)nn3)ccc21 (some centres not stated)	x	-1	10*	-7	1	-1	-2	0
COc1ccccc1NC(C)=O	3	-1	1	-7	5	3	x	x
COC(=O)c1ccc(N2C(=O)C3CC=CC(C)C3C2=O)cc1 (configuration not stated)	9	0	10*	-2	4	-7	-4	-2
COc1ccc(F)cc1S(=O)(=O)N1CCCN(S(=O)(=O)c2cc(F)ccc2OC)CC1	-7	0	4	-4	5	-11	x	x
CCOC(=O)C1CCN(C(=O)c2ccc3c(c2)OCCO3)CC1	14	0	12*	-11	-8	-2	-1	1
Cc1ccc2c(c1)N(CCCC(=O)NCc1cccs1)C(=O)CO2	x	-1	-5	7	2	-7	x	x
O=C(Nc1cccc(C(F)(F)F)c1)c1csc(COCCO)n1	4	-1	1	-8	5	-2	x	x
